The values below come from ChEMBL document CHEMBL4308919, “Discovery of TD-0212, an Orally Active Dual Pharmacology AT1 Antagonist and Neprilysin Inhibitor (ARNI)” (ACS Med Chem Lett, 2019).

Experiment [1] concerns the target T1, Type-1 angiotensin II receptor (Homo sapiens, UniProt P30556).
T1 sequence (P30556 whole entry): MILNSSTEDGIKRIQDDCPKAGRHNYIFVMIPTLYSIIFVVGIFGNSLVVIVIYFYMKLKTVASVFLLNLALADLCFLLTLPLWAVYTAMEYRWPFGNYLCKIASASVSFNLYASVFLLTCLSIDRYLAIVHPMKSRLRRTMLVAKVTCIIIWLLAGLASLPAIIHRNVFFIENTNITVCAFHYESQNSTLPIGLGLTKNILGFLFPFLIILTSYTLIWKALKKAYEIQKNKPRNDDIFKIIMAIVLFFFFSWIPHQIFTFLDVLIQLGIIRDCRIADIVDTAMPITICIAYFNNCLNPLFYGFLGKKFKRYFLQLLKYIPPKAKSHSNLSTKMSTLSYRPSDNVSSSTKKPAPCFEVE
Briefly: Displacement of Europium-labeled angiotensin-2 from human AT1 receptor expressed in CHOK1 cell membranes after 120 mins by DELFIA.

Experiment [2] deals with Rattus norvegicus. Briefly: In vivo antagonist activity at AT1 receptor in Sprague-Dawley rat assessed as inhibition of angiotensin-2-induced pressor response at 3 mg/kg, iv treated for 5 mins at 15 mins post 2 doses of angiotensin-2 treatment at 15 minutes apart followed by ANP treatment and subsequent angiotensin-2 re-challenge after 60 mins relative to control. It is filed as functional. In short, it runs like this: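 Rat pharmacodynamic assay with intravenous dosing to exclude oral absorption. AT1 antagonism is read in the same animal as inhibition of the angiotensin-II-evoked pressor response. NEP inhibition is read as potentiation of ANP-induced elevation of urinary cGMP output, relative to vehicle.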

Experiment [3] deals with T2, Type-1 angiotensin II receptor (Homo sapiens) (UniProt P30556).
T2 sequence (whole entry): T1 sequence (P30556 whole entry)
Put plainly: Antagonist activity at AT1 receptor (unknown origin) by inositol phosphate accumulation assay relative to control. It is filed as functional.

In experiment [4] the target is Neprilysin (Homo sapiens, UniProt P08473). Briefly: Inhibition of NEP (unknown origin) preincubated for 10 mins followed by fluorogenic substrate addition and measured after 20 mins by fluorescence assay.
Neprilysin, sequence (P08473 whole entry): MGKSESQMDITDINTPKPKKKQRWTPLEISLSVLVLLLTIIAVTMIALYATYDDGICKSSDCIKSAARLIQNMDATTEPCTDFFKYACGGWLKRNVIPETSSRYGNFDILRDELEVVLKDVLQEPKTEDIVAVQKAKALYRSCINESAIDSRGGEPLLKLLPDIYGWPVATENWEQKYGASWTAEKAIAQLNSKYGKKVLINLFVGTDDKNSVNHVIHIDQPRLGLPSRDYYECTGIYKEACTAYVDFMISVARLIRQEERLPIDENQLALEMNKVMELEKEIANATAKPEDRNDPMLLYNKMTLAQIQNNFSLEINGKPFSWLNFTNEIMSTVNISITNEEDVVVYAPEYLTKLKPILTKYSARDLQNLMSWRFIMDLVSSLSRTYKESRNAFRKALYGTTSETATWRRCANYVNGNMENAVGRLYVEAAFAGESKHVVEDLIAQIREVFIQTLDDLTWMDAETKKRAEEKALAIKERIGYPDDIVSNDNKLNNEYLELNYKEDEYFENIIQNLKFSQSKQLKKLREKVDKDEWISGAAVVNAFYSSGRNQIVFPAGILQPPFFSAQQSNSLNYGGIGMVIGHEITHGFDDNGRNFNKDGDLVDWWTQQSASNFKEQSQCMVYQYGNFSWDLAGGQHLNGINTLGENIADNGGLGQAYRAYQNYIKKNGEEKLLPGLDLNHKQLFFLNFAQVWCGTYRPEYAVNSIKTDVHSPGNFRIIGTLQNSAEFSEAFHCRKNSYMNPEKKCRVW

Turning to `CCOc1nc(CC)c(CNC(=O)[C@@H](S)CC(C)C)n1Cc1ccc(-c2ccccc2C(=O)O)cc1`, in experiment [1], the inhibition constant (Ki) is 6.31 nM. Also, the inhibition in vivo at 3 mg/kg in experiment [2] was 57%.

As to `CCCCc1nc(Cl)c(CNC(=O)CNC(=O)C(CS)Cc2ccccc2)n1Cc1ccc(-c2ccccc2-c2nnn[nH]2)cc1` (racemic), in experiment [1], the Ki was 10 nM.

With `CCCCc1nc(C)c(CNC(=O)[C@@H](CS)CC(C)C)n1Cc1ccc(-c2ccccc2C(=O)O)cc1`, the Ki in experiment [1] is 50.1 nM.

In experiment [1], `CCCCc1nc(Cl)c(CNC(=O)C(CS)CC(CC)CC)n1Cc1ccc(-c2ccccc2C(=O)O)cc1` (racemic) gave a Ki of 50.1 nM.

Regarding `CCCCc1nc(Cl)c(CNC(=O)C(CS)C(C)CC)n1Cc1ccc(-c2ccccc2C(=O)O)cc1` (racemic), the Ki in experiment [1] is 631 nM.

`CCCCc1nc(Cl)c(CNC(=O)[C@H](CS)CC(C)C)n1Cc1ccc(-c2ccccc2C(=O)O)cc1` had a Ki in experiment [1] of 100 nM.

`CCCCc1nc(Cl)c(CNC(=O)C(CS)CC(C)C)n1Cc1ccc(-c2ccccc2-c2nnn[nH]2)cc1` (racemic) showed a Ki in experiment [1] of 10 nM.

Take `CCCCc1nc(Cl)c(CNC(=O)C(CS)Cc2ccccc2)n1Cc1ccc(-c2ccccc2C(=O)O)cc1` (racemic): the Ki in experiment [1] was 79.4 nM.

On to `CCCCc1nc(CC(C)C)c(CNC(=O)[C@@H](CS)CC(C)C)n1Cc1ccc(-c2ccccc2C(=O)O)cc1`, for which, in experiment [1], the Ki was 7.94 nM.

For `CCCCc1nc(Cl)c(CNC(=O)C(CS)CC2CC2)n1Cc1ccc(-c2ccccc2C(=O)O)cc1` (racemic), in experiment [1], the Ki is 31.6 nM.

`CCOc1nc(CC)c(CNC(=O)[C@@H](S)CC(C)C)n1Cc1cc(F)c(-c2ccccc2C(=O)O)cc1F` had a Ki in experiment [1] of 5.01 nM.

In the case of `CCCCc1nc(Cl)c(CNC(=O)C(CS)CC(C)C)n1Cc1ccc(-c2ccccc2C(=O)O)cc1` (racemic), the Ki in experiment [1] is 39.8 nM.

As for `CCCCc1nc(Cl)c(CNC(=O)C(CS)CC2CCCC2)n1Cc1ccc(-c2ccccc2C(=O)O)cc1` (racemic), in experiment [1], the affinity, expressed as Ki, was 50.1 nM.

In experiment [1], `CCOc1nc(CC)c(CNC(=O)[C@@H](CS)CC(C)C)n1Cc1ccc(-c2ccccc2C(=O)O)cc1` gave a Ki of 1.26 nM. Besides, the inhibition in vivo at 3 mg/kg in experiment [2] was determined as 67%.

In the case of `CCCCc1nc(Cl)c(CNC(=O)C(CS)Cc2ccccc2)n1Cc1ccc(-c2ccccc2-c2nnn[nH]2)cc1` (racemic), the Ki in experiment [1] was 15.8 nM.

`CCCCc1nc(Cl)c(CNC(=O)C(CS)C(C)C)n1Cc1ccc(-c2ccccc2C(=O)O)cc1` (racemic) gave an inhibition constant (Ki) in experiment [1] of 126 nM.

Regarding `CCCCc1nc(Cl)c(CO)n1Cc1ccc(-c2ccccc2-c2nnn[nH]2)cc1` [LOSARTAN], the inhibition in vivo at 3 mg/kg in experiment [2] worked out at 67%. The % IP accumulation in experiment [3] came out at 87%.

In experiment [4], `CCCCc1nc(Cl)c(CO)n1Cc1ccc(-c2ccccc2-c2nn[nH]n2)cc1` [LOSARTAN] had an IC50 greater than 10000 nM.

Turning to `CCCOc1nc(CC)c(CNC(=O)[C@@H](S)CC(C)C)n1Cc1ccc(-c2ccccc2C(=O)O)cc1`, the affinity in experiment [1] corresponds to a Ki of 20 nM. In addition, in experiment [2], the inhibition in vivo at 3 mg/kg is 23%.

`CCCCc1nc(CC)c(CNC(=O)[C@@H](S)CC(C)C)n1Cc1ccc(-c2ccccc2C(=O)O)cc1` had an inhibition constant Ki in experiment [1] of 39.8 nM. The inhibition in vivo at 3 mg/kg in experiment [2] amounted to 18%.

In experiment [1], `CCCCc1nc(CC(C)C)c(CNC(=O)[C@@H](S)CC(C)C)n1Cc1ccc(-c2ccccc2C(=O)O)cc1` showed a Ki of 31.6 nM. Also, the inhibition in vivo at 3 mg/kg in experiment [2] stood at 32%.

As for `CCCCc1nc(C)c(CNC(=O)[C@@H](S)CC(C)C)n1Cc1ccc(-c2ccccc2C(=O)O)cc1`, in experiment [1], the Ki is 200 nM.

As to `CCCCc1nc(Cl)c(CNC(=O)C(CS)CC2CCCCC2)n1Cc1ccc(-c2ccccc2C(=O)O)cc1` (racemic), in experiment [1], the Ki is 251 nM.

With `CCCCc1nc(Cl)c(CNC(=O)C(CS)CCC(C)C)n1Cc1ccc(-c2ccccc2C(=O)O)cc1` (racemic), in experiment [1], the affinity corresponds to a Ki of 126 nM.

The compound `CCCCc1nc(CC)c(CNC(=O)[C@@H](CS)CC(C)C)n1Cc1ccc(-c2ccccc2C(=O)O)cc1` had a Ki in experiment [1] of 5.01 nM. The inhibition in vivo at 3 mg/kg in experiment [2] amounted to 68%.

For `CCCCc1nc(Cl)c(CNC(=O)C(CS)CCCC)n1Cc1ccc(-c2ccccc2C(=O)O)cc1` (racemic), in experiment [1], the affinity corresponds to a Ki of 126 nM.

For `CCCCc1nc(Cl)c(CNC(=O)C(CS)C(C)c2ccccc2)n1Cc1ccc(-c2ccccc2C(=O)O)cc1` (racemic), the affinity in experiment [1] corresponds to a Ki of 79.4 nM.

Consider `CCCCc1nc(Cl)c(CNC(=O)C(CS)Cc2ccc3ccccc3c2)n1Cc1ccc(-c2ccccc2C(=O)O)cc1` (racemic), for which the Ki in experiment [1] was 158 nM.

As for `CCOc1nc(CC)c(CNC(=O)[C@@H](CS)CC(C)C)n1Cc1ccc(-c2ccccc2C(=O)O)cc1F`, in experiment [1], the Ki is 0.794 nM. In addition, the inhibition in vivo at 3 mg/kg in experiment [2] came to 85%.

In the case of `CCOc1nc(CC)c(CNC(=O)[C@@H](CS)CC(C)C)n1Cc1ccc(-c2ccccc2C(=O)O)c(F)c1`, the affinity in experiment [1] corresponds to a Ki of 1.26 nM.

In experiment [1], `CCOc1nc(CC)c(CNC(=O)[C@@H](S)CC(C)C)n1Cc1ccc(-c2ccccc2C(=O)O)c(F)c1` showed a Ki of 5.01 nM. Also, the inhibition in vivo at 3 mg/kg in experiment [2] was 57%.

Compound `CCCCc1nc(C2CC2)c(CNC(=O)[C@@H](S)CC(C)C)n1Cc1ccc(-c2ccccc2C(=O)O)cc1` had a Ki in experiment [1] of 31.6 nM. Also, in experiment [2], the inhibition in vivo at 3 mg/kg stood at 5%.

`CCCCc1nc(Cl)c(CNC(=O)[C@H](S)CC(C)C)n1Cc1ccc(-c2ccccc2C(=O)O)cc1` gave a Ki in experiment [1] of 126 nM.

For the compound `CCCCc1nc(Cl)c(CNC(=O)C(CS)Cc2cccc3ccccc23)n1Cc1ccc(-c2ccccc2C(=O)O)cc1` (racemic), affinity in experiment [1] was put at a Ki of 398 nM.

In turn, `CCCOc1nc(CC)c(CNC(=O)[C@@H](CS)CC(C)C)n1Cc1ccc(-c2ccccc2C(=O)O)cc1` showed a Ki in experiment [1] of 2.51 nM. The inhibition in vivo at 3 mg/kg in experiment [2] was determined as 65%.

In the case of `CCCCc1nc(Cl)c(CNC(=O)[C@@H](CS)CC(C)C)n1Cc1ccc(-c2ccccc2C(=O)O)cc1`, the Ki in experiment [1] is 15.8 nM. Besides, the inhibition in vivo at 3 mg/kg in experiment [2] was determined as 11%.

Compound `CCCCc1nc(Cl)c(CNC(=O)[C@@H](S)CC(C)C)n1Cc1ccc(-c2ccccc2C(=O)O)cc1` gave a Ki in experiment [1] of 63.1 nM.

For `CCCCc1nc(C2CC2)c(CNC(=O)[C@@H](CS)CC(C)C)n1Cc1ccc(-c2ccccc2C(=O)O)cc1`, the Ki in experiment [1] was 6.31 nM. The inhibition in vivo at 3 mg/kg in experiment [2] came out at 55%.

The compound `O=C(O)CNC(=O)C(CS)Cc1ccccc1` (stereo not drawn) [THIORPHAN] had a Ki in experiment [1] greater than 10000 nM.

`CCCCc1nc(Cl)c(CNC(=O)C(CS)Cc2ccc(-c3ccccc3)cc2)n1Cc1ccc(-c2ccccc2C(=O)O)cc1` (racemic): affinity in experiment [1] was put at a Ki of 398 nM.

As a reminder, the Ki is a measure of affinity in units of concentration, obtained from inhibition or displacement. High values mean weaker binding, low ones tighter binding. By inhibition in vivo is commonly meant the drop in the measured response relative to a control, in per cent. Usually IC50 stands for the midpoint of a concentration-inhibition curve.
